S100A4 inh HTS = inhibitors of human S100A4 binding to myosin IIA peptide; S100A4/TAMRA-MyoIIA peptide fluorescence polarization; inhibition, % at 10.7 µM; 0.14% of 360,000 active;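 active = mean inhibition of at least 70% across replicates, with every replicate also reaching that level; inconclusive = mean inhibition reaches 70% but some replicates fall short; inactive = mean inhibition below 70%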
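Test system: S100A4 monomer protein. Medium: HEPES buffer with Ca2+, pH 7.2. Reagent: fluorescent myosin IIA peptide, 5 nM. Compound dosing: single-point compound testing. Timing: 5 min between mix addition and reading. Benchmarks: DMSO neutral and TFP positive wells.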
FGF22 binding = binders of recombinant human FGF22 by thermal shift; 1.5% of 340,000 active; AID 651658; SYPRO orange fluorescence; percent of sucrose octasulfate shift, DMSO zero; activity (Tm shift, normalised), % at 9.99 µM;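 active = mean Tm shift, scaled 0 neutral to 100 positive control, at about 1.3% or above, every replicate too, limit read from the data; inconclusive = no clear call, values can overlap the other calls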
PDI inh = blocks human protein disulfide isomerase activity; 0.052% of 350,000 active; inhibition, % at 10 µM; PDI insulin aggregation turbidity, A650, 90 min; P07237;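 active = mean inhibition across replicates of 30% or more, whatever share of single replicates reach that level; inconclusive = mean inhibition below 30% while every single replicate reaches 30%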
ERAP1 HTS inh = inhibitors of human ERAP1 aminopeptidase. Q9NZ08. recombinant ERAP1, Leu-AMC fluorescence, 60 min. inhibition, % at 10.7 µM. 0.15% of 340,000 active;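 active = mean replicate inhibition of at least 30%, or all replicates individually reaching that 30% level; inactive = mean below 30% and not every replicate reaching it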
ERp5 inh = ERp5 (human) disulfide isomerase inhibition. ERp5 insulin aggregation, absorbance 650 nm, 90 min. Q15084. 0.05% of 350,000 active. inhibition, % at 9.99 µM. AID 651711;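 active = mean replicate inhibition above about 25%, with every replicate also reaching it, limit read from the data, passing the limit was not always enough; inconclusive = only one of those two criteria met; inactive = neither criterion met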
Hits are given with their value; – = inactive; ? = inconclusive; · = no result given. The full list was thinned out, with hits kept by preference.

SMILES	S100A4 inh HTS	FGF22 binding	PDI inh	ERAP1 HTS inh	ERp5 inh
O=C1NC[C@H](CCCCN2C[C@H](Cc3ccccc3)N(CCC3CCCCC3)C(=O)C2=O)N(CCc2ccccc2)C1=O	–	8.8	·	–	–
COc1ccc(N=C2S/C(=C\c3ccc(OCC(=O)O)cc3)C(=O)N2CCc2c[nH]c3ccccc23)cc1	–	–	–	–	31.5
CCOC(=O)c1c(C)[nH]c(C)c1C(=O)COC(=O)c1cc(OC)cc(OC)c1	–	59	–	–	–
CC(C)NS(=O)(=O)c1ccc(NC(=O)C(C)OC(=O)CCCOc2ccccc2)cc1 (configuration not stated)	–	–	–	–	–
O=S(=O)(c1cccc(-c2n[nH]c(=S)n2-c2cccc(C(F)(F)F)c2)c1)N1CCOCC1	–	–	–	–	–
N#CC(c1ccccc1)N(CCCCl)C(=O)c1ccccc1 (configuration not stated)	–	43.2	–	–	–
O=C1Nc2ccccc2C1Cc1ccccc1 (configuration not stated)	–	–	–	–	–
CCc1nnc(NS(=O)(=O)c2ccc(NC(=O)OC)cc2)s1	·	·	–	·	·
COc1cnc(-c2cccc(C(F)(F)F)c2)nc1OC	–	43	–	–	–
Cc1ccc(CC2(OCCN(C)C)CCC(C(C)(C)C)CC2)cc1 (configuration not stated)	–	–	–	–	–
COc1cccc(N2CC(=O)N(c3cccc(OC)c3)CC2=O)c1	–	43.5	–	–	–
N#Cc1cc(C(=O)c2ccccc2O)cn(-c2ccc(Cl)cc2)c1=O	–	–	–	–	–
O=C(O)c1ccc(Cn2cnc3sc4c(c3c2=O)CCCC4)cc1	–	43	–	–	–
CC(=O)c1ccc(NC(=O)CSc2nc3nc(C)cc(C)n3n2)cc1	–	–	·	–	–
Cn1nc(-c2ccccn2)nc2c(=O)n(C)c(=O)nc1-2	–	–	139	–	102
CC(C)CNS(=O)(=O)c1ccc(CCC(=O)N2CCOCC2)cc1	·	·	–	·	·
O=Cc1ccc(-n2cc(C=O)c3ccccc32)cc1	–	43	–	–	–
CN1C(=O)c2ccccc2Cc2c(NCc3ccccc3)ncnc21	–	43	–	–	–
COC(=O)CC(NC(=O)c1ccc(C)cc1)c1ccc2c(c1)OCO2 (configuration not stated)	·	·	–	·	·
C[C@@H]1CN([C@@H](C)CO)S(=O)(=O)c2ccc(/C=C/c3ccccc3)cc2O[C@H]1CN(C)Cc1ccc(C(=O)O)cc1	–	–	·	–	–
Cc1cc(C)n(-c2cccc(C(=O)O)c2)n1	–	44	–	–	–
CCCCC(CC)C1OCC(C[N+]2(C)CCOCC2)O1 (configuration not stated)	–	–	–	83.1	–
CC(C)OC(=O)C1CC(C)(O)C(=O)C(C(=O)OC(C)C)C1c1ccc([N+](=O)[O-])cc1 (configuration not stated)	–	43	–	–	–
NC(=O)c1ccsc1NC(=O)COC(=O)CCOc1ccccc1	–	–	–	·	–
CSc1nc(S(=O)(=O)c2ccccc2)c(Cl)s1	–	43	–	–	–
SMILES	S100A4 inh HTS	FGF22 binding	PDI inh	ERAP1 HTS inh	ERp5 inh
CCN(CCn1cccn1)Cc1nc(-c2ccccc2)no1	–	–	–	–	–
COc1ccc(OC(C)C(=O)Nc2cccc([N+](=O)[O-])c2)cc1 (configuration not stated)	·	·	–	·	·
COc1cc(F)ccc1-c1cc(C(=O)NCc2cccs2)[nH]n1	–	–	–	–	–
CCN(CC)/C(Sc1ccccc1)=C(/C(Cl)=C(Cl)Cl)[N+](=O)[O-]	–	–	–	–	–
O=C(O)c1cc(O)c2c(c1)[C@@H]([C@H]1c3cc(C(=O)O)cc(O)c3C(=O)c3c(O[C@@H]4O[C@H](CO)[C@@H](O)[C@H](O)[C@H]4O)cccc31)c1cccc(OC3O[C@H](CO)[C@@H](O)[C@H](O)[C@H]3O)c1C2=O (some centres not stated)	–	–	?	–	–
CC(=O)N1c2ccc(S(=O)(=O)N3CCC(C(=O)Nc4cccc(Cl)c4)CC3)cc2CC1C (configuration not stated)	–	–	–	–	–
COC1=C(Br)C(=O)c2ncccc2C1=O	–	–	47	–	–
CCCn1c(=O)c(C(=O)NNS(=O)(=O)c2ccc(C)cc2)c(O)c2ccccc21	–	–	–	–	–

High-throughput results deposited in PubChem by Broad Institute.
